# The source made the active and inactive calls. No cut-off for these calls is given here.
# Tests used:
# MCF7 [1] = test: Cytotoxicity against human MCF7 cells after 48 hrs by MTT assay; type: functional, cell-based; settings: MCF7, 48 h
# HeLa [2] = test: Cytotoxicity against human HeLa cells after 48 hrs by MTT assay; type: functional, cell-based
# HUVEC [3] = test: Cytotoxicity against HUVEC at 12.5 nM after 48 hrs by MTT assay; type: cell-based; settings: human, 0.0125 µM
# HUVEC [4] = test: Cytotoxicity against HUVEC after 48 hrs by MTT assay; type: cell-based; settings: Homo sapiens
# Summary of the method: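 MTT assay. HeLa and MCF-7 were tested at 1 and 100 μM. HUVEC cytotoxicity was measured the same way as for HeLa and MCF-7, to define non-cytotoxic doses for the tube-formation work. IC50 values taken as means of three independent experiments.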
# A-431 = test: Cytotoxicity against human A431 cells over expressing EGFR after 48 hrs by MTT assay; type: functional, cell-based; settings: A-431, 48 h
# HUVEC [5] = test: Angiogenic activity in HUVEC assessed as induction of tube formation at 12.5 nM after 24 hrs by hematoxylin staining analysis; type: functional, cell-based; settings: Homo sapiens
# [6] = Cytotoxicity against human EAhy926 cells after 48 hrs by MTT assay; type: functional, cell-based; settings: EA.hy 926, 48 h
# HUVEC [7] = test: Antiangiogenic activity in HUVEC assessed as suppression of tube formation after 24 hrs by hematoxylin staining analysis; type: functional, cell-based; settings: Homo sapiens
# HeLa [8] = test: Cytotoxicity against human HeLa cells at 100 uM after 48 hrs by MTT assay; type: functional; settings: read-out: GI
# Summary of the method: (§1)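 MTT cytotoxicity screen against HeLa or MCF-7 cells at a single test concentration of 100 μM (screen also included 1 μM).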
# [9] = biological target: Fibroblast growth factor receptor 1 (Homo sapiens) (UniProt P11362); test: Inhibition of human recombinant FGFR1 expressed in insect cells using Ulight-CAGAGAIETDKEYYTVKD as substrate at 1 uM after 60 mins by fluorescence assay
# Summary of the method: (§2)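 In vitro kinase assay against FGFR1, PDGFRβ or VEGFR2 with test compound at 1 μM. Read-out is the level of phosphorylation of a tyrosine kinase-specific ligand peptide substrate.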
# [10] = biological target: Vascular endothelial growth factor receptor 2 (Homo sapiens) (UniProt P35968); test: Inhibition of human recombinant VEGFR2 expressed in insect cells using Ulight-CAGAGAIETDKEYYTVKD as substrate at 1 uM after 60 mins by fluorescence assay; summary of the method: as §2
# [11] = biological target: Platelet-derived growth factor receptor beta (Homo sapiens) (UniProt P09619); test: Inhibition of human recombinant PDGFR-beta expressed in insect cells using Ulight-Poly GAT[EAY(1:1:1)]n as substrate at 1 uM after 60 mins by fluorescence assay; summary of the method: as §2
# HUVEC [12] = test: Antiangiogenic activity in HUVEC assessed as suppression of tube formation at 25 nM after 24 hrs by hematoxylin staining analysis; type: functional; settings: Homo sapiens
# MCF7 [13] = test: Cytotoxicity against human MCF7 cells at 100 uM after 48 hrs by MTT assay; type: functional; settings: MCF7, 48 h, read-out: GI; summary of the method: as §1
# HUVEC [14] = test: Ratio of IC50 for cytotoxicity in HUVEC to EC50 for antiangiogenic activity in HUVEC; type: functional, Homo sapiens
# Summary of the method: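 Ratio of HUVEC cytotoxic IC50 (MTT) to antiangiogenic ED50 from the HUVEC tube-formation assay.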
# K562 = test: Cytotoxicity against human K562 cells; type: functional, cell-based
# MDA-MB-231 = test: Cytotoxicity against human MDA-MB-231 cells; type: functional, cell-based
# HUVEC [15] = test: Antiangiogenic activity in HUVEC assessed as suppression of tube formation at 6.25 uM after 24 hrs by hematoxylin staining analysis; type: functional; settings: Homo sapiens
# [16] = Homo sapiens, HeLa, 48 h, read-out: IC50
# Sequence of Vascular endothelial growth factor receptor 2 (Homo sapiens) (P35968 whole entry): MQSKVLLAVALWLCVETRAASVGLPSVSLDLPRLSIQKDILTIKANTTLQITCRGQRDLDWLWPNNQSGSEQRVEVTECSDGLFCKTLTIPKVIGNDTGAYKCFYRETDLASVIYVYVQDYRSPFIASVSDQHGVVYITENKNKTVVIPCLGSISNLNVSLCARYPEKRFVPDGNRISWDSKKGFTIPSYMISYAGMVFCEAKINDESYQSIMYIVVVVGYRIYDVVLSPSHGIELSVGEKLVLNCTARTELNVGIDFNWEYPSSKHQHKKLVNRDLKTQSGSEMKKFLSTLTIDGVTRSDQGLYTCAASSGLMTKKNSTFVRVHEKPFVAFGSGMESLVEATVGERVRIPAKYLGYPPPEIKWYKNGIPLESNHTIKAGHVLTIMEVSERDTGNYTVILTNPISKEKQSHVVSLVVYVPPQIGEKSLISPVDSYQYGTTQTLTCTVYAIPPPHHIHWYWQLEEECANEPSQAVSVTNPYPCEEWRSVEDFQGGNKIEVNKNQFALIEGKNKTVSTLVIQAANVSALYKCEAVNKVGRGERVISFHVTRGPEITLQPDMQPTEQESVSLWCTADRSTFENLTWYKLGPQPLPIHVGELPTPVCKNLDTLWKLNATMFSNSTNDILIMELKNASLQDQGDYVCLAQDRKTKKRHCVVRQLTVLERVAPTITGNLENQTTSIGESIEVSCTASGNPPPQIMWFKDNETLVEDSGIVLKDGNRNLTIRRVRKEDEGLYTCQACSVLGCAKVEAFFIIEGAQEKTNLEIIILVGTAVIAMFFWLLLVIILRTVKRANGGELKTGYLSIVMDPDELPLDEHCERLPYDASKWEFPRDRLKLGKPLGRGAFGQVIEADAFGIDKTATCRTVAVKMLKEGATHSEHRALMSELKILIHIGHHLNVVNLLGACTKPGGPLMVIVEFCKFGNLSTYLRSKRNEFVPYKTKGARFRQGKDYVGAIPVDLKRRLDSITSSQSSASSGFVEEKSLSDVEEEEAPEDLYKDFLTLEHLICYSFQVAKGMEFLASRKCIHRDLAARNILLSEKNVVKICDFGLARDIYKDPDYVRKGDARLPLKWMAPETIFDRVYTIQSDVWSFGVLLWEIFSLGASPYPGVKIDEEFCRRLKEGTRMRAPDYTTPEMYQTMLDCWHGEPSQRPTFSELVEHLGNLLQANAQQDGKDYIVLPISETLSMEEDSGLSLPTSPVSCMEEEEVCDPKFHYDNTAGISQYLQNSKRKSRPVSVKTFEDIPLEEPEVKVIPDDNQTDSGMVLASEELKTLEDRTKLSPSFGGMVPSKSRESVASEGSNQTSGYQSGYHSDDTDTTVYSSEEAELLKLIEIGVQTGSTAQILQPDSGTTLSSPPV
# Sequence of Fibroblast growth factor receptor 1 (Homo sapiens) (P11362 22-822 limits assumed): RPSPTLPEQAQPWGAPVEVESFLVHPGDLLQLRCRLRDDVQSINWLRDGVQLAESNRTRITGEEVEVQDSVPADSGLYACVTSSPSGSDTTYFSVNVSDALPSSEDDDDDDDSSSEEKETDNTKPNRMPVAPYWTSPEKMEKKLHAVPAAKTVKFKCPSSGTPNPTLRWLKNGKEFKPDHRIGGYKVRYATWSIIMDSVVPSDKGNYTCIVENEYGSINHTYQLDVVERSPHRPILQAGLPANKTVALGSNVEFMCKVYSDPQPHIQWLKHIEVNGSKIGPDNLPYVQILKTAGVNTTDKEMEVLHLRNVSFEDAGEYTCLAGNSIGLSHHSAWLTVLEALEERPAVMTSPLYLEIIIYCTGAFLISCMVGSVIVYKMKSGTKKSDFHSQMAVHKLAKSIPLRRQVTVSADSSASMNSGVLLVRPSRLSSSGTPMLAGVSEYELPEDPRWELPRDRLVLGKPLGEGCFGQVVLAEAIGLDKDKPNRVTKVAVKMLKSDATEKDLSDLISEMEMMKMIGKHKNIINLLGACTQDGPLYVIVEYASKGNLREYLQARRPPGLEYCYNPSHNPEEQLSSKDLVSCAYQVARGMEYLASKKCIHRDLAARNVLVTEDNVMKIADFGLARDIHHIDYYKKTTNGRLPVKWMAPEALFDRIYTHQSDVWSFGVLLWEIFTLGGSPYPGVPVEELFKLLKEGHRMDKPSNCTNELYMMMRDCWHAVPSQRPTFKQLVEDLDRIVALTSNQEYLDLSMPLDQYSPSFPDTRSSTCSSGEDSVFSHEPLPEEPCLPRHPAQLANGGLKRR
# Sequence of Platelet-derived growth factor receptor beta (Homo sapiens) (P09619 whole entry): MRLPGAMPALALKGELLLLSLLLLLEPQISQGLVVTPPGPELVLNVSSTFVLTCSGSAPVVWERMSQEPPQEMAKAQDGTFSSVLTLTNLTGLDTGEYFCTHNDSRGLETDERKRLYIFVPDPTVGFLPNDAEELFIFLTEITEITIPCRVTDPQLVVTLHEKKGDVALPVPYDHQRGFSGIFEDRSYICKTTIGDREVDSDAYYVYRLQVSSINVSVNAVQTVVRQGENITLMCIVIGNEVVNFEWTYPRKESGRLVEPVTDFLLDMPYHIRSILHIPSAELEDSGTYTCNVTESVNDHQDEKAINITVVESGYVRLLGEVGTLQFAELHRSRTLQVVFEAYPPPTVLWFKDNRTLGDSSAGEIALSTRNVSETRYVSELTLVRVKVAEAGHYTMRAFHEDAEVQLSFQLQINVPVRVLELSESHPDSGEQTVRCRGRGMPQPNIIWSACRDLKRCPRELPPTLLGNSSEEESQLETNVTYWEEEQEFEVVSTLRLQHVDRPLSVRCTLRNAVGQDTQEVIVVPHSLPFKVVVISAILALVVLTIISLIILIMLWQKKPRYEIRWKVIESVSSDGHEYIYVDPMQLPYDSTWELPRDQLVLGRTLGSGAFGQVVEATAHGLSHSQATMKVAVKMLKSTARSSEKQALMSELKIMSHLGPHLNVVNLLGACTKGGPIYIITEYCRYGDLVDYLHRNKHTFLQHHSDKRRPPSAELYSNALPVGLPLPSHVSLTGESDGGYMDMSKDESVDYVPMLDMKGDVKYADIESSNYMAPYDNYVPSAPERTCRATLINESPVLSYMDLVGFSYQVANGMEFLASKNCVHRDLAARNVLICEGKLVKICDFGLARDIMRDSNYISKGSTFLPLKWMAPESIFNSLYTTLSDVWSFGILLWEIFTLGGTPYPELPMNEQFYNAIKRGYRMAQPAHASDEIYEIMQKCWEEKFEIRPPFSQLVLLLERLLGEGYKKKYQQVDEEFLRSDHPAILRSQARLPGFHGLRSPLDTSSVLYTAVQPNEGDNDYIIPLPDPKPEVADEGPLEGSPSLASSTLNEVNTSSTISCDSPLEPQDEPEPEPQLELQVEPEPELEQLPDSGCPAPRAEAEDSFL
Compound,IC50 (MCF7 [1]) [µM],IC50 (HeLa [2]; [16]) [µM],IC50 (HUVEC [4]) [µM],IC50 (A-431) [µM],IC50 [6] [µM],also measured
C#CCNC(=O)Nc1cccc(CNCc2ccc(C)cc2)c1,49.9,329,–,–,–,–
C#CCNC(=O)Nc1cccc(CNCc2ccccc2)c1,343,–,50,0.318,192,Activity (HUVEC [3]): Non-toxic; IC50 (HeLa [2]; hela): Not Active; Activity (HUVEC [5]): Active
C#CCNC(=O)Nc1cccc(CCl)c1,1.48,1.55,20,0.036,10.5,EC50 (HUVEC [7]): 0.26 µM; inhibition of growth at 100 µM (HeLa [8]): 86.9%; inhibition [9]: inactive; inhibition [10]: inactive; inhibition [11]: Active; inhibition at 0.025 µM (HUVEC [12]): 21.2%; inhibition of growth at 100 µM (MCF7 [13]): 85.2%; Ratio (HUVEC [14]): 77
COc1ccc(N(C(=O)N(C)C)c2nnc(-c3ccccc3)s2)cc1OC,–,–,–,–,–,IC50 (K562): 3 µM
CNC(=O)c1cc(Oc2ccc(NC(=O)Nc3ccc(Cl)c(C(F)(F)F)c3)cc2)ccn1 [SORAFENIB],–,–,–,–,–,IC50 (MDA-MB-231): 2.5 µM
COc1cccc2c1C(=O)c1c(O)c3c(c(O)c1C2=O)C[C@@](O)(C(=O)CO)C[C@@H]3O[C@H]1C[C@H](N)[C@H](O)[C@H](C)O1 [DOXORUBICIN],–,0.19,–,–,–,–
C#CCNC(=O)Nc1cccc(COc2ccc(C(=O)OC)cc2)c1,74.9,12.3,100,0.215,78.2,EC50 (HUVEC [7]): 17.5 µM; inhibition at 6.25 µM (HUVEC [15]): 46.5%; inhibition [9]: inactive; inhibition [10]: inactive; Ratio (HUVEC [14]): 6
C#CCNC(=O)Nc1cccc(CNCc2ccc(OC)cc2)c1,195,392,–,–,–,–
C#Cc1cccc(Nc2ncnc3cc(OCCOC)c(OCCOC)cc23)c1 [ERLOTINIB],–,–,–,0.055,–,–
C#CCNC(=O)Nc1cccc(CNCc2ccc(OC(F)(F)F)cc2)c1,283,339,–,–,–,–

# From ChEMBL document CHEMBL2016469, “Synthesis and evaluation of 1-(substituted)-3-prop-2-ynylureas as antiangiogenic agents” (Bioorg Med Chem Lett, 2012)
